Bioassay records from PubChem BioAssay.
Sampled rows, rich in hits. Any-hit rate of the full collection: about 3%.
INS promoter inh – TRM-6 insulin promoter activity inhibition. TRM-6 cells (human fetal islet line), insulin promoter-eGFP reporter, imaging; reporter expression induced with tamoxifen. inhibition, % at 2 µM. 0.9% of 130,000 active. AID 1273;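 active = inhibition above the mean plus 3 SD, with well images judged a real hit on visual review, cut at about 60% in these data, passing the limit was not always enough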
Insulin prom up – MIN6 insulin promoter up-regulation; 0.3% of 190,000 active; z-score at 5 µM; MIN6 insulin promoter-GFP reporter, high-content imaging; hits give high values;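 active = z-score above 3 at 5 µM with at least 500 cells counted in the well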
RAM network inh – inhibitors of the yeast RAM network. S. cerevisiae dse1pr::URA3 reporter, 5-FOA growth OD615, 2 d; analog-sensitive cbk1-as2 kinase mutant strain. inhibition, % at 50 µM. AID 868. 1.8% of 190,000 active;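 active = inhibition above a set limit, 3 SD over mean compound inhibition, cut at about 8.4% in these data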;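 note: 0% = DMSO-only wells with no growth and 100% = 10 µM 1-NA-PP1 full growth; inhibition rescues growth on 5-FOA so higher OD means more RAM inhibition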
Yeast growth inh – yeast BB579 growth reduction in restrictive medium | inhibition, % at 10 µM | 0.51% of 140,000 active | S. cerevisiae BB579 growth, OD615, 48 h | AID 804;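 active = inhibition above a set limit, 3 SD over the mean compound inhibition, cut at about 44% in these data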
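controls = amphotericin B 10 µg/mL, positive | assay system = DeaD yeast strain BB579 | schedule = 48 h compound exposure at 30 °C after 4 h preincubation | detection = OD615 turbidity measurement | medium = restrictive CSMM-D medium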
Yeast lifespan up – yeast lifespan extension. S. cerevisiae growth with nicotinamide, OD615; deaD strain in restrictive glucose medium. inhibition of the nicotinamide effect, % at 10 µM. 0.68% of 130,000 active. AID 775;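 active = inhibition above a set limit, placed 3 SD over the median of all compounds, cut at about 26% in these data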;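 note: 0% = nicotinamide-treated wells and 100% = cells grown without nicotinamide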
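Buffer or medium: CSMM-D glucose medium, restrictive; test system: modified budding yeast, DeaD strain; compound: single dose 10 µM compound, 0.25% DMSO; schedule: culture preincubation 4 h, compound exposure 48 h, both 30 °C; detection: optical density (absorbance) at 615 nm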
The depositor's hits bear a star; . = no result given.

SMILES	INS promoter inh	Insulin prom up	RAM network inh	Yeast growth inh	Yeast lifespan up
Cn1cc(Cl)c(-c2n[nH]c(=S)n2C2CCCCC2)n1	.	.	-1	.	.
CC1=CC2=NC(=O)/C(=C\c3cccn3CCOc3ccccc3)C(=N)N2O1	-2	-0.21	6	-10	-1
O=c1c2c(nc3nc(Cc4ccccc4)[nH]n13)CCC2	92*	.	1	11	-8
O=[N+]([O-])c1cc(S(=O)(=O)NC2=NCCCCC2)ccc1NCC1CCCCC1	-9	0.33	4	.	.
CCC(CC)=NNc1ccc([N+](=O)[O-])cc1[N+](=O)[O-]	.	-0.43	0	.	.
NC(=O)CSc1nc(-c2ccccc2)c(-c2ccccc2)o1	-14	-0.38	11*	-40	.
COCCCNC(=O)c1c(NC(=O)C2COc3ccccc3O2)sc2c1CCCC2 (stereo not given)	87*	.	2	-24	-5
CCOC(=O)c1sc(NC(=O)c2ccccc2C(=O)O)c(C(=O)OCC)c1C	.	-0.34	.	.	.
CCCCNS(=O)(=O)c1ccc2nc(SCC(=O)Nc3ccccc3Cl)[nH]c2c1	.	-0.26	9.4*	-27	-5
CCCCC(c1nnnn1CC1CCCO1)N1CCN(c2nc3ccccc3s2)CC1 (stereo not given)	.	-1.3	2	-36	73*
CCOC(=O)Cc1[nH]nc2c1C(c1ccsc1)C(C#N)=C(N)O2 (stereo not given)	27	-0.08	1	.	.
Cc1ccc(S(=O)(=O)N(Cc2ccc(Cl)cc2)c2ccccc2C(=O)NCc2ccco2)cc1	.	-1.3	8.9*	-30	13
Cc1ccc(S(=O)(=O)N(C)CC(O)Cn2c3ccccc3c3ccccc32)cc1 (stereo not given)	-54	0.59	8.6*	-27	-3
COCCCNC(CC(=O)Nc1ccc(OC)cc1OC)C(=O)O (stereo not given)	-18	0.76	3	-22	101*
O=C(COC(=O)c1ccc(S(=O)(=O)N2CCOCC2)cc1)NCc1cccs1	5	-0.61	2	.	.
O=[N+]([O-])c1ccc(C2CCCC/C2=N/OCc2ccccc2F)c([N+](=O)[O-])c1 (stereo not given)	0	.	8	-34	-5
CCCCOC(=O)Nc1ccc(C(=O)OC)cc1	.	0.57	0	-35	-34
CCCCCCNC(=O)c1c(O)c2ccccc2[nH]c1=O	-18	-0.02	5	-71	36*
CCOC(=O)c1c(NC(=O)c2c(Br)cnn2CC)sc(C)c1C	-25	.	9.1*	1	.
Cc1ccc(C2=NN(C(=O)CCl)C(c3cccs3)C2)o1 (stereo not given)	.	-2.7	0	-60	35*
Brc1ccc(C=Nc2ccc(Nc3ccccc3)cc2)s1	27	2	3	-58	9
Cc1ccc(N/C(C(Cl)=C(Cl)Cl)=C(/Cl)[N+](=O)[O-])c(C)c1	8	0.15	9.4*	-57	48*
COC(=O)c1ccc(C(=O)OC)c(NC(=O)CSCc2ccc(Br)cc2)c1	.	2.1	11*	-31	-2
O=C(COc1ccc(Br)cc1Cl)NC(=O)Nc1ccc2c(c1)OCCO2	.	-0.26	1	.	.
O=[N+]([O-])c1cc(C(F)(F)F)cc([N+](=O)[O-])c1NCc1cccnc1	.	0.21	2	-20	-1
SMILES	INS promoter inh	Insulin prom up	RAM network inh	Yeast growth inh	Yeast lifespan up
Nn1cc(-c2ccccc2)nc1SCC(=O)N1CCN(S(=O)(=O)c2ccc(Cl)cc2)CC1	-48	0.39	9.8*	-11	0
COc1ccc(-c2ccc(OC)cc2)cc1	-94	.	2	-30	.
O=C1CC[C@@H](CN(Cc2ccccn2)Cc2nc(Cc3cccc(C(F)(F)F)c3)no2)N1	40	0.02	1	.	.
COc1ccc(/C=C2/SC(=O)N(NS(=O)(=O)c3ccccc3)C2=S)cc1OC	25	-0.33	5	12	32*
COc1cccc(N/C(SC)=C(/C#N)C(=O)NCc2cccs2)c1	-43	0.03	6	.	.
CCOc1cc2c(cc1OCC)C(c1ccccc1)N(c1ccccc1)C(=O)C2 (stereo not given)	28	-0.61	0	-34	4
CC1CCN(S(=O)(=O)c2ccc(NC(=O)N3c4ccccc4Sc4ccccc43)cc2)CC1	.	-3.8	4	-44	-11
CCOC(=O)c1ccc(CSc2nnc(-c3ccncc3)n2N)cc1	27	3.8*	0	5	-20
Cc1ccc(C2N=C(N)Nc3nc(=O)c4ccccc4n32)cc1 (stereo not given)	.	0.6	.	.	.
O=C(O)CC/C(=N/Nc1ncc(C(F)(F)F)cc1Cl)C(=O)O	18	-0.4	1	.	.
C=C(C(=O)c1ccccc1)C(C)CC(=O)c1ccccc1 (stereo not given)	.	-2.5	0	-17	34*
CCCc1cc(C(=O)Nc2sc(C)c(CC)c2C#N)no1	70*	1.2	2	10	-7
Cc1ccc(N=Nc2c(C)[nH][nH]c2=O)c(C)c1	73*	0.01	5	-31	-9
CCCC(=O)Nc1sc2c(c1C(=O)OCC)CC(C)(C)OC2	75*	.	0	.	.
CC(C)[C@H](NC(=O)c1ccc(C(C)(C)C)cc1)C(=O)Nc1nnc(C2CC2)s1	5	0.3	1	-14	0
CCOC(=O)C(C)/C(C)=N\Nc1ccc([N+](=O)[O-])cc1[N+](=O)[O-] (stereo not given)	.	0.09	-2	.	.
CC(Oc1ccccc1)C(=O)Nc1nnc(C2CCCCC2)s1 (stereo not given)	.	-0.17	1	.	.
Cc1nc(SC(C(N)=O)c2ccccc2)c(C#N)c(C)c1C (stereo not given)	.	-0.2	.	.	.
N#Cc1ccccc1S(=O)c1ccccc1C(=O)Nc1ccccc1 (stereo not given)	-45	-0.32	1	.	.
O=C(CSc1nnc2ccccn12)NCc1ccco1	71*	-0.13	0	.	.
COc1ccc(/C=C2\CCCC3C2=NN(C(=O)CSc2ncn[nH]2)C3c2ccc(OC)cc2)cc1 (stereo not given)	-72	-1.4	8.4*	-28	-1
Cc1cc(C)[n+](-c2ccc(C(C)C)cc2)c2[nH]c(=O)[nH]c(=O)c12	29	-0.17	2	-16	2
CN(C)Cc1c(O)c(Cl)cc2c3c(c(=O)oc12)CCCC3	-14	.	-2	-13	30*
COc1ccc(CN(C)c2nc(-c3cccnc3)nc3ccccc23)cc1OC	-7	0.34	0	.	.
O=C(CSc1nnnn1Cc1ccccc1)c1ccccc1F	93*	-0.54	1	.	.
SMILES	INS promoter inh	Insulin prom up	RAM network inh	Yeast growth inh	Yeast lifespan up
Cc1ccc(-c2csc(C(C#N)=C3CCCC3)n2)cc1	75*	1.2	5	-35	-15
O=C(Cc1ccc(Cl)cc1)NC(=S)Nc1ccccc1N1CCOCC1	.	0.47	4	-25	-1
CC1CCCc2sc3ncn(N)c(=N)c3c21 (stereo not given)	.	-0.16	1	.	.
CCOC(=O)N1N=C(c2ccccc2)CC1(O)C(C)(F)F (stereo not given)	74*	0.23	0	.	.
Cc1nonc1NC(=O)CSc1nc(C2CCCCC2)nc2ccccc12	.	1.6	6	-33	61*
Cc1nnc(SCC(=O)c2ccc(Cl)cc2)s1	71*	0.13	0	.	.
CCOC(=O)/C(=C/c1ccc(OC(=O)c2ccncc2)cc1)C(C)=O	47	0.4	1	.	.
N#Cc1ccc(-c2ccc(OCC(=O)NCCc3ccccc3)cc2)cc1	.	-0.01	3	-52	46*
